Converted amounts (≈) assume the structure as drawn.
How the values were obtained:
Staphylococcus aureus [1] = test: Antimicrobial activity against hospital acquired methicillin-resistant Staphylococcus aureus HMC546 by broth microdilution method at pH 7.4; format: functional
Method in brief: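 Minimal inhibitory concentration by broth microdilution at pH 7.4, read in mg/liter. The MRSA genotype was confirmed by mecA PCR, and the SCCmec subgroup was assigned by multiplex PCR.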

Staphylococcus aureus [2] = test: Antimicrobial activity against constitutive beta-lactamase negative methicillin-resistant Staphylococcus aureus COL NRS100 infected in human THP-1 cells assessed as decrease in bacterial count from original inoculum at high compound concentration after 24 hrs at pH 5.5; format: functional
Method in brief: (§1)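 Bacteria phagocytosed by unactivated human THP-1 macrophages, then incubated 24 h with extracellular antibiotic at about 0.01× to 100× the pH 5.5 broth MIC. CFU per mg cell protein counted against the original inoculum, n = 3. A Hill-equation fit (slope factor 1) gave Emin and Emax, extrapolated to infinitely low and high concentration, and EC50. Static concentration was graphically interpolated.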

Staphylococcus aureus [3] = test: Antimicrobial activity against hospital acquired methicillin-resistant Staphylococcus aureus ATCC 33591 infected in human THP-1 cells assessed as decrease in bacterial count from original inoculum at high compound concentration after 24 hrs at pH 5.5; format: functional; method in brief: as §1
Staphylococcus aureus [4] = test: Antimicrobial activity against intracellular beta-lactamase negative methicillin-susceptible Staphylococcus aureus ATCC 25923 infected in human Calu3 cells assessed as decrease in bacterial growth after 24 hrs at pH 7.4; format: functional, organism-based; details: ATCC 25923, Calu-3, 24 h
Method in brief: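 Calu-3 bronchial epithelial cells, grown in uncoated flasks, were infected with 5 × 10⁷ to 1 × 10⁸ bacteria/ml for 2 h, giving 1.5 × 10⁶ to 3.0 × 10⁶ CFU/mg protein after phagocytosis. Cells were then exposed 24 h to a range of cloxacillin concentrations (mg/liter). CFU change per mg protein was measured (n = 3). A Hill fit with slope 1 gave Emax and EC50, and the static concentration was interpolated.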

Staphylococcus aureus [5] = test: Antimicrobial activity against Panton-valentine leukocidin positive community acquired methicillin-resistant Staphylococcus aureus N4090440 obtained from wound infection of patient infected in human THP-1 cells assessed as increase in bacterial count from original inoculum at low compound concentration after 24 hrs at pH 5.5; format: functional; method in brief: as §1
Staphylococcus aureus [6] = test: Bacteriostatic activity against hospital acquired methicillin-resistant Staphylococcus aureus ATCC 33591 infected in human THP-1 cells assessed as decrease in bacterial growth after 24 hrs at pH 5.5; format: functional
Method in brief: (§2)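 Human THP-1 macrophages infected with each S. aureus strain. Cloxacillin added extracellularly at about 0.01× to 100× the broth MIC measured at pH 5.5, with gentamicin 0.5 mg/liter to stop extracellular growth. Incubated 24 h. CFU counted per mg cell protein as change from the post-phagocytosis inoculum, n = 3. Emin, Emax and EC50 from a Hill fit; static concentration by graphical interpolation.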

Staphylococcus aureus [7] = test: Antimicrobial activity against intracellular beta-lactamase negative methicillin-susceptible Staphylococcus aureus ATCC 25923 infected in human keratinocytes assessed as decrease in bacterial count from original inoculum at high compound concentration after 24 hrs at pH 7.4; format: functional
Method in brief: (§3)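 Primary human skin keratinocytes or Calu-3 bronchial epithelial cells infected with MSSA ATCC 25923 at 5 × 10⁷ to 1 × 10⁸ bacteria/ml, 2 h internalization. Postphagocytosis inoculum 1.5 × 10⁶ to 3.0 × 10⁶ CFU/mg protein. Cloxacillin concentration range for 24 h; CFU/mg protein change vs. inoculum (n = 3). Hill fit gives Emin/Emax; static concentration by graphical interpolation.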

Staphylococcus aureus [8] = test: Antimicrobial activity against hospital acquired methicillin-resistant Staphylococcus aureus HMC546 infected in human THP-1 cells assessed as decrease in bacterial growth after 24 hrs at pH 5.5; format: functional, organism-based; details: HMC546, THP-1, 24 h; method in brief: as §1
Staphylococcus aureus [9] = test: Bacteriostatic activity against intracellular beta-lactamase negative methicillin-susceptible Staphylococcus aureus ATCC 25923 infected in human Calu3 cells assessed as decrease in bacterial growth after 24 hrs at pH 7.4; format: functional, Calu-3; method in brief: as §3
Staphylococcus aureus [10] = test: Antimicrobial activity against intracellular beta-lactamase negative methicillin-susceptible Staphylococcus aureus ATCC 25923 infected in human Calu3 cells assessed as increase in bacterial count from original inoculum at low compound concentration after 24 hrs at pH 7.4; format: functional, Calu-3; method in brief: as §3
Staphylococcus aureus [11] = test: Antimicrobial activity against Panton-valentine leukocidin positive community acquired methicillin-resistant Staphylococcus aureus N4090440 obtained from wound infection of patient infected in human THP-1 cells assessed as decrease in bacterial growth after 24 hrs at pH 5.5; format: functional, organism-based; details: N4090440, THP-1, 24 h; method in brief: as §1
Staphylococcus aureus [12] = test: Bacteriostatic activity against animal acquired methicillin-resistant Staphylococcus aureus N7112046 infected in human THP-1 cells assessed as decrease in bacterial growth after 24 hrs at pH 5.5; format: functional; method in brief: as §2
Staphylococcus aureus [13] = test: (§4) Antimicrobial activity against hospital acquired methicillin-resistant and vancomycin-intermediate Staphylococcus aureus VRS2 obtained from wound, skin and soft tissue infection of patient infected in human THP-1 cells assessed as increase in bacterial count from original inoculum at low compound concentration after 24 hrs at pH 5.5; format: functional; method in brief: as §2
Staphylococcus aureus [14] = test: Antimicrobial activity against animal acquired methicillin-resistant Staphylococcus aureus N7112046 infected in human THP-1 cells assessed as decrease in bacterial count from original inoculum at high compound concentration after 24 hrs at pH 5.5; format: functional; method in brief: as §1
Staphylococcus aureus [15] = test: Bacteriostatic activity against hospital acquired methicillin-resistant Staphylococcus aureus N4120210 infected in human THP-1 cells assessed as decrease in bacterial growth after 24 hrs at pH 5.5; format: functional; method in brief: as §2
Staphylococcus aureus [16] = test: Antimicrobial activity against intracellular hospital acquired methicillin-resistant Staphylococcus aureus ATCC 33591 infected in human Calu3 cells assessed as decrease in bacterial count from original inoculum at high compound concentration after 24 hrs at pH 7.4; format: functional, Calu-3
Method in brief: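 Primary human skin keratinocytes or Calu-3 bronchial epithelial cells, given an inoculum of 5 × 10⁷ to 1 × 10⁸ bacteria/ml and 2 h for internalization. Post-phagocytosis load 1.5 × 10⁶ to 3.0 × 10⁶ CFU per mg cell protein. Cloxacillin dose range in mg/liter for 24 h, n = 3. Hill-derived Emin, Emax and EC50; static concentration interpolated.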

Staphylococcus aureus [17] = test: Antimicrobial activity against constitutive beta-lactamase negative methicillin-resistant Staphylococcus aureus COL NRS100 by broth microdilution method at pH 7.4; format: functional
Staphylococcus aureus [18] = test: as §4, with “NRS18” for “VRS2”, “decrease” for “increase”, “high” for “low”; format: functional; method in brief: as §1
Staphylococcus aureus [19] = test: Antimicrobial activity against animal acquired methicillin-resistant Staphylococcus aureus N7112046 infected in human THP-1 cells assessed as decrease in bacterial growth after 24 hrs at pH 5.5; format: functional, organism-based; details: N7112046, THP-1, 24 h; method in brief: as §1
Staphylococcus aureus [20] = test: Antimicrobial activity against intracellular beta-lactamase negative methicillin-susceptible Staphylococcus aureus ATCC 25923 infected in activated human THP-1 cells assessed as decrease in bacterial growth after 24 hrs at pH 7.4; format: functional, organism-based; details: ATCC 25923, THP-1, 24 h
Method in brief: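 THP-1 cells activated by 24-h culture with phorbol myristate acetate 2 mg/liter, then infected like unactivated THP-1. Cloxacillin dose range in mg/liter for 24 h. CFU per mg cell protein relative to the original inoculum, n = 3. Emin and Emax extrapolated from a Hill fit (slope 1), with EC50 as total drug; static concentration by graphical interpolation.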

Staphylococcus aureus [21] = test: Antimicrobial activity against hospital acquired methicillin-resistant Staphylococcus aureus N4120032 obtained from wound infection of patient infected in human THP-1 cells assessed as increase in bacterial count from original inoculum at low compound concentration after 24 hrs at pH 5.5; format: functional; method in brief: as §1

Cc1onc(-c2ccccc2Cl)c1C(=O)N[C@@H]1C(=O)N2[C@@H]1SC(C)(C)[C@@H]2C(=O)O [CLOXACILLIN] gave an MIC (Staphylococcus aureus [1]) of 16 mg/L (≈ 36.7 µM), a log10cfu (Staphylococcus aureus [2]) of 0.78 and a log10cfu (Staphylococcus aureus [3]) of 0.55. The EC50 (Staphylococcus aureus [4]) was 0.52 mg/L (≈ 1.19 µM), the log10cfu (Staphylococcus aureus [5]) was 2.51 and the Activity (Staphylococcus aureus [6]) was 17.8 ×MIC. For the same compound, the log10cfu (Staphylococcus aureus [7]) was 0.95, the EC50 (Staphylococcus aureus [8]) was 5.67 ×MIC and the Activity (Staphylococcus aureus [9]) was 1.6 mg/L. It also gave a log10cfu (Staphylococcus aureus [10]) of 3.19, an EC50 (Staphylococcus aureus [11]) of 3.14 ×MIC and an Activity (Staphylococcus aureus [12]) of 17.8 ×MIC. It also gave a log10cfu (Staphylococcus aureus [13]) of 1.69, a log10cfu (Staphylococcus aureus [14]) of 0.72 and an Activity (Staphylococcus aureus [15]) of 35.5 ×MIC. The log10cfu (Staphylococcus aureus [16]) was 0.93, the MIC (Staphylococcus aureus [17]) was greater than 512 mg/L and the log10cfu (Staphylococcus aureus [18]) was 0.57. The EC50 (Staphylococcus aureus [19]) was 6.99 ×MIC, the EC50 (Staphylococcus aureus [20]) was 0.43 mg/L (≈ 0.986 µM) and the log10cfu (Staphylococcus aureus [21]) was 2.63.
